# Measured values as given in ChEMBL document CHEMBL1152244, “Proteochemometrics analysis of substrate interactions with dengue virus NS3 proteases” (Bioorg Med Chem, 2008).
# Non-standard residues stand in square brackets, D forms with d. Residues, ends and D or L forms follow the SMILES beside them. Tyr(3-NO2) = N[C@@H](Cc1ccc(O)c([N+](=O)[O-])c1)C(=O)O; 2Abz = Nc1ccccc1C(=O)O
# Assays:
# dengue virus type 2 = test: Activity of dengue virus 2 recombinant NS3 protease expressed in Escherichia coli C41(DE3) by fluorogenic assay
# Outline: (§1)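 NS2B(H)-NS3pro from inclusion bodies, Ni-chelate and gel filtration purified under 8 M urea, refolded by dialysis. Internally quenched Abz–RRRR-XXXX–nY–NH2 peptides, 1–100 µM (12 points), enzyme 150–200 nM, 50 mM Tris–HCl pH 9.0, 20% glycerol, 37 °C. Cleavage read as fluorescence, ex 320/em 420 nm. Initial rates fitted to give Km and kcat, averaged over ≥3 independent measurements.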
# dengue virus type 3 = test: Activity of dengue virus 3 recombinant NS3 protease expressed in Escherichia coli C41(DE3) by fluorogenic assay; outline: as §1
# dengue virus type 4 = test: Activity of dengue virus 4 recombinant NS3 protease expressed in Escherichia coli C41(DE3) by fluorogenic assay; outline: as §1
# dengue virus type 1 = test: Activity of dengue virus 1 recombinant NS3 protease expressed in Escherichia coli C41(DE3) by fluorogenic assay; outline: as §1
Compound,Km (dengue virus type 2),kcat (dengue virus type 2),Km (dengue virus type 3),kcat (dengue virus type 3),Km (dengue virus type 4),kcat (dengue virus type 4),Km (dengue virus type 1),kcat (dengue virus type 1)
C[C@H](NC(=O)CNC(=O)c1ccccc1N)C(=O)N[C@H](C(=O)N[C@@H](Cc1cnc[nH]1)C(=O)N[C@@H](Cc1ccc(O)c([N+](=O)[O-])c1)C(N)=O)[C@@H](C)O (H-[2Abz]GATH[Tyr(3-NO2)]-NH2),4.66 µM,0.0157 s⁻¹,18.9 µM,0.0237 s⁻¹,7.79 µM,0.0782 s⁻¹,17.4 µM,0.0825 s⁻¹
C[C@H](NC(=O)c1ccccc1N)C(=O)N[C@@H](CC(N)=O)C(=O)NCC(=O)N[C@@H](Cc1cnc[nH]1)C(=O)N[C@@H](Cc1ccc(O)c([N+](=O)[O-])c1)C(N)=O (H-[2Abz]ANGH[Tyr(3-NO2)]-NH2),7.02 µM,0.0015 s⁻¹,31.4 µM,0.0102 s⁻¹,10.8 µM,0.0595 s⁻¹,22.3 µM,0.031 s⁻¹
C[C@@H](O)[C@H](NC(=O)[C@H](Cc1c[nH]c2ccccc12)NC(=O)[C@H](CC(N)=O)NC(=O)c1ccccc1N)C(=O)N[C@@H](CC(N)=O)C(=O)N[C@@H](Cc1ccc(O)c([N+](=O)[O-])c1)C(N)=O (H-[2Abz]NWTN[Tyr(3-NO2)]-NH2),6.02 µM,0.005 s⁻¹,9.37 µM,0.0065 s⁻¹,10.4 µM,0.0378 s⁻¹,13.7 µM,0.0145 s⁻¹
C[C@@H](O)[C@H](NC(=O)[C@H](CO)NC(=O)c1ccccc1N)C(=O)N1CCC[C@H]1C(=O)N[C@@H](Cc1cnc[nH]1)C(=O)N[C@@H](Cc1ccc(O)c([N+](=O)[O-])c1)C(N)=O (H-[2Abz]STPH[Tyr(3-NO2)]-NH2),17.2 µM,0.0157 s⁻¹,42.2 µM,0.0145 s⁻¹,14.8 µM,0.078 s⁻¹,18.1 µM,0.0313 s⁻¹
NC(=O)[C@H](Cc1ccc(O)c([N+](=O)[O-])c1)NC(=O)[C@H](CS)NC(=O)[C@@H]1CCCN1C(=O)[C@H](CC(=O)O)NC(=O)CNC(=O)c1ccccc1N (H-[2Abz]GDPC[Tyr(3-NO2)]-NH2),13.2 µM,0.003 s⁻¹,41.5 µM,0.007 s⁻¹,11.5 µM,0.021 s⁻¹,31.9 µM,0.0202 s⁻¹
CC(C)C[C@H](NC(=O)[C@@H](NC(=O)CNC(=O)[C@H](C)NC(=O)c1ccccc1N)C(C)C)C(=O)N[C@@H](Cc1ccc(O)c([N+](=O)[O-])c1)C(N)=O (H-[2Abz]AGVL[Tyr(3-NO2)]-NH2),2.19 µM,0.00567 s⁻¹,10.6 µM,0.0105 s⁻¹,10.8 µM,0.0553 s⁻¹,23.9 µM,0.06 s⁻¹
NC(=O)C[C@H](NC(=O)CNC(=O)[C@H](Cc1cnc[nH]1)NC(=O)[C@H](Cc1cnc[nH]1)NC(=O)c1ccccc1N)C(=O)N[C@@H](Cc1ccc(O)c([N+](=O)[O-])c1)C(N)=O (H-[2Abz]HHGN[Tyr(3-NO2)]-NH2),4.34 µM,0.00133 s⁻¹,10.1 µM,0.00183 s⁻¹,7.06 µM,0.0192 s⁻¹,9.1 µM,0.004 s⁻¹
CC(C)C[C@H](NC(=O)[C@@H]1CCCN1C(=O)[C@H](Cc1c[nH]c2ccccc12)NC(=O)[C@H](CO)NC(=O)c1ccccc1N)C(=O)N[C@@H](Cc1ccc(O)c([N+](=O)[O-])c1)C(N)=O (H-[2Abz]SWPL[Tyr(3-NO2)]-NH2),5.54 µM,0.0105 s⁻¹,12 µM,0.0148 s⁻¹,7.18 µM,0.0668 s⁻¹,12.6 µM,0.0323 s⁻¹
C[C@@H](O)[C@H](NC(=O)CNC(=O)CNC(=O)c1ccccc1N)C(=O)N[C@@H](CC(=O)O)C(=O)N[C@@H](Cc1ccc(O)c([N+](=O)[O-])c1)C(N)=O (H-[2Abz]GGTD[Tyr(3-NO2)]-NH2),12.9 µM,0.00717 s⁻¹,18.6 µM,0.0247 s⁻¹,12.2 µM,0.0585 s⁻¹,49.7 µM,0.0715 s⁻¹
CSCC[C@H](NC(=O)CNC(=O)[C@H](C)NC(=O)[C@H](CO)NC(=O)c1ccccc1N)C(=O)N[C@@H](Cc1ccc(O)c([N+](=O)[O-])c1)C(N)=O (H-[2Abz]SAGM[Tyr(3-NO2)]-NH2),3.44 µM,0.031 s⁻¹,24.9 µM,0.0557 s⁻¹,22.7 µM,0.282 s⁻¹,25.5 µM,0.166 s⁻¹
